{"source": "ChEMBL document CHEMBL5724801", "about": "“EUbOPEN Chemogenomics Library - Multiplex” (2024)", "test_system": "U2OS", "assay": "Multiplex assay against U2OS", "format": "toxicity, cell-based", "settings": "human", "in_short": "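Per cents of healthy-nucleus cells form the tubulin, mitochondrial-mass and membrane-permeability phenotype values. Live cells were stained at seeding with Hoechst33342, BioTracker Green Microtubule Cytoskeleton Dye, MitoTracker Red and Annexin V Alexa Fluor 680. After compound addition they were imaged on a CQ1 microscope at 37°C and 5% CO2, and CellPathfinder machine-learning gating split them into Hoechst high-intensity objects or normal cells, normal cells into healthy, pyknosed or fragmented nuclei, and pyknosed cells into mitotic or apoptotic.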", "key": {"[1]": {"settings": "12 h, 1 µM, compound concentration 1 uM"}, "[2]": {"settings": "12 h, 10 µM, compound concentration 10 uM"}, "[3]": {"settings": "24 h, 1 µM, compound concentration 1 uM"}, "[4]": {"settings": "24 h, 10 µM, compound concentration 10 uM"}, "[5]": {"settings": "48 h, 1 µM, compound concentration 1 uM"}, "[6]": {"settings": "48 h, 10 µM, compound concentration 10 uM"}}, "note": "Values joined by “and” are separate entries in the source; they are usually repeats but may differ in a detail not shown here. Identical values can stand only once.", "data": [{"smiles": "CCOc1ccccc1C(=O)NCC1(N2CCN(CC)CC2)CCCCC1", "values": [{"measurement": "Population Apoptotic (%)", "setting": "[1]", "value": "45.83% and 31.82%"}, {"measurement": "Population Fragmented Nuclei (%)", "setting": "[1]", "value": "1.72% and 5.19%"}, {"measurement": "Population Healthy Nuclei (%)", "setting": "[1]", "value": "91.38% and 78.52%"}, {"measurement": "Population Hoechst High Intensity Objects (%)", "setting": "[1]", "value": 0, "unit": "%"}, {"measurement": "Population Membrane Permeable-Phenotype (%)", "setting": "[1]", "value": "1.26% and 8.49%"}, {"measurement": "Population Mitotic Cells (%)", "setting": "[1]", "value": "54.17% and 68.18%"}, {"measurement": "Population Normal (%)", "setting": "[1]", "value": 100, "unit": "%"}, {"measurement": "Population Pyknosed Nuclei (%)", "setting": "[1]", "value": "6.9% and 16.3%"}, {"measurement": "Population Tubulin-Different-Phenotype (%)", "setting": "[1]", "value": "0.63% and 0.94%"}, {"measurement": "Total Cell Count", "setting": "[1]", "value": "348 and 135"}, {"measurement": "Population Apoptotic (%)", "setting": "[2]", "value": "35% and 23.68%"}, {"measurement": "Population Fragmented Nuclei (%)", "setting": "[2]", "value": "1.81% and 4.03%"}, {"measurement": "Population Healthy Nuclei (%)", "setting": "[2]", "value": "80.05% and 70.47%"}, {"measurement": "Population Hoechst High Intensity Objects (%)", "setting": "[2]", "value": "0.23% and 0%"}, {"measurement": "Population Membrane Permeable-Phenotype (%)", "setting": "[2]", "value": "16.15% and 31.43%"}, {"measurement": "Population Mitotic Cells (%)", "setting": "[2]", "value": "65% and 76.32%"}, {"measurement": "Population Normal (%)", "setting": "[2]", "value": "99.77% and 100%"}, {"measurement": "Population Pyknosed Nuclei (%)", "setting": "[2]", "value": "18.14% and 25.5%"}, {"measurement": "Population Tubulin-Different-Phenotype (%)", "setting": "[2]", "value": "49.86% and 44.76%"}, {"measurement": "Total Cell Count", "setting": "[2]", "value": "442 and 149"}, {"measurement": "Population Apoptotic (%)", "setting": "[3]", "value": "46.15% and 50%"}, {"measurement": "Population Fragmented Nuclei (%)", "setting": "[3]", "value": "1.89% and 5.62%"}, {"measurement": "Population Healthy Nuclei (%)", "setting": "[3]", "value": "87.16% and 80.62%"}, {"measurement": "Population Hoechst High Intensity Objects (%)", "setting": "[3]", "value": 0, "unit": "%"}, {"measurement": "Population Membrane Permeable-Phenotype (%)", "setting": "[3]", "value": "1.21% and 8.53%"}, {"measurement": "Population Mitochondria Different-Phenotype (%)", "setting": "[3]", "value": "0% and 12.4%"}, {"measurement": "Population Mitotic Cells (%)", "setting": "[3]", "value": "53.85% and 50%"}, {"measurement": "Population Normal (%)", "setting": "[3]", "value": 100, "unit": "%"}, {"measurement": "Population Pyknosed Nuclei (%)", "setting": "[3]", "value": "10.95% and 13.75%"}, {"measurement": "Population Tubulin-Different-Phenotype (%)", "setting": "[3]", "value": "0.48% and 1.55%"}, {"measurement": "Total Cell Count", "setting": "[3]", "value": "475 and 160"}, {"measurement": "Population Apoptotic (%)", "setting": "[4]", "value": "52.04% and 44.44%"}, {"measurement": "Population Fragmented Nuclei (%)", "setting": "[4]", "value": "2.49% and 6.29%"}, {"measurement": "Population Healthy Nuclei (%)", "setting": "[4]", "value": "80.07% and 65.41%"}, {"measurement": "Population Hoechst High Intensity Objects (%)", "setting": "[4]", "value": 0, "unit": "%"}, {"measurement": "Population Membrane Permeable-Phenotype (%)", "setting": "[4]", "value": "8% and 10.58%"}, {"measurement": "Population Mitotic Cells (%)", "setting": "[4]", "value": "47.96% and 55.56%"}, {"measurement": "Population Normal (%)", "setting": "[4]", "value": 100, "unit": "%"}, {"measurement": "Population Pyknosed Nuclei (%)", "setting": "[4]", "value": "17.44% and 28.3%"}, {"measurement": "Population Tubulin-Different-Phenotype (%)", "setting": "[4]", "value": "29.33% and 41.35%"}, {"measurement": "Population Apoptotic (%)", "setting": "[5]", "value": "37.84% and 48.15%"}, {"measurement": "Population Fragmented Nuclei (%)", "setting": "[5]", "value": "2.6% and 4.8%"}, {"measurement": "Population Healthy Nuclei (%)", "setting": "[5]", "value": "88.67% and 71.62%"}, {"measurement": "Population Hoechst High Intensity Objects (%)", "setting": "[5]", "value": 0, "unit": "%"}, {"measurement": "Population Membrane Permeable-Phenotype (%)", "setting": "[5]", "value": "1.33% and 6.1%"}, {"measurement": "Population Mitotic Cells (%)", "setting": "[5]", "value": "62.16% and 51.85%"}, {"measurement": "Population Normal (%)", "setting": "[5]", "value": 100, "unit": "%"}, {"measurement": "Population Pyknosed Nuclei (%)", "setting": "[5]", "value": "8.74% and 23.58%"}, {"measurement": "Population Tubulin-Different-Phenotype (%)", "setting": "[5]", "value": "0.93% and 3.05%"}, {"measurement": "Population Apoptotic (%)", "setting": "[6]", "value": "58.2% and 70.77%"}, {"measurement": "Population Fragmented Nuclei (%)", "setting": "[6]", "value": "2.88% and 5.66%"}, {"measurement": "Population Healthy Nuclei (%)", "setting": "[6]", "value": "83.08% and 63.68%"}, {"measurement": "Population Hoechst High Intensity Objects (%)", "setting": "[6]", "value": "0.11% and 0%"}, {"measurement": "Population Mitotic Cells (%)", "setting": "[6]", "value": "41.8% and 29.23%"}, {"measurement": "Population Normal (%)", "setting": "[6]", "value": "99.89% and 100%"}, {"measurement": "Population Pyknosed Nuclei (%)", "setting": "[6]", "value": "14.04% and 30.66%"}, {"measurement": "Population Tubulin-Different-Phenotype (%)", "setting": "[6]", "value": "15.24% and 28.89%"}]}]}
